# KCNK9 block: inhibitors of human KCNK9 two-pore domain potassium channel. HEK293 KCNK9, FluxOR thallium flux fluorescence; stronger effect = lower value. B-score at 10 µM. hit rate 1.2% among 310,000;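 active = ratio B-score over 3 SD below the library mean, with starting fluorescence within 5 SD of its mean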;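 note: negative B-score means less thallium flux so channel inhibition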
# KCNK3 inh: human KCNK3 channel inhibition, primary screen; hit rate 0.84% among 340,000; O14649; CHO-KCNK3 thallium flux, FluxOR fluorescence; stronger effect = lower value; B-score at 10 µM;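 active = B-score under library mean minus 4 SD, starting fluorescence ratio at most library mean plus 5 SD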;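 note: more negative B-score means stronger inhibition of thallium flux through KCNK3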
# Target sequence (O14649 whole entry, looked up): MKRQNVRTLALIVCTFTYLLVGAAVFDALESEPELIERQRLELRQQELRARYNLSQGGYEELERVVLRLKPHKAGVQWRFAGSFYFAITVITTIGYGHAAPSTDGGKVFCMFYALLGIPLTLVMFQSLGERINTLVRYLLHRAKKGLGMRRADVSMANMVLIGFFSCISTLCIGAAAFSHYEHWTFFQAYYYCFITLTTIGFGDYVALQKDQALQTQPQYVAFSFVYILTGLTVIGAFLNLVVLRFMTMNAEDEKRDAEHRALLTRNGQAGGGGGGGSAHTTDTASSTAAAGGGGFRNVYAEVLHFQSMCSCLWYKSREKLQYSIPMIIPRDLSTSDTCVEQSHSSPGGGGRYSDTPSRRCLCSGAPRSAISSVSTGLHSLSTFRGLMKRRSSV
# hERG rescue: shields human hERG channel from block by proarrhythmic agents. CHO-hERG, FluxOR thallium flux, dofetilide IC70 present. AID 1511. activation (rescue from dofetilide block), less the hit threshold, % at 10 µM. hit rate 0.51% among 310,000;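 active = activation above the mean of controls blocked by dofetilide plus 5 SD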;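 note: thallium influx through hERG after potassium depolarization seen as dye fluorescence rise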
# KCNQ1 inh: inhibitors of human KCNQ1 potassium channel; P51787; CHO-K1 KCNQ1, FluxOR thallium flux fluorescence; stronger effect = higher value; B-score at 10 µM; hit rate 1.3% among 310,000; AID 2642;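 active = compounds whose thallium flux B-score, printed positive for inhibition, exceeds three library SD while starting fluorescence stays within three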;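 note: channel opened by potassium depolarization with thallium stimulus after 20 min compound exposure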
# KCNQ1 pot: potentiates or activates the human KCNQ1 potassium channel | B-score at 10 µM | P51787 | hit rate 0.35% among 310,000 | AID 2648 | CHO-K1 KCNQ1, thallium flux FluxOR fluorescence; stronger effect = higher value;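 active = fluorescence ratio B-score, a plate-corrected score, at least three library SD, with initial intensity B-score within 5 SD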
#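 Doses: Single concentration per compound, DMSO matched to controls | Test system: KCNQ1-transfected CHO-K1 cells | Timing: 90 min dye loading and 20 min compound exposure, both at room temperature | Measured by: Kinetic FluxOR thallium fluorescence, 10-s 1-Hz baseline, 110-s post-stimulus read | Medium: Assay buffer with matched DMSO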
# Kir21 block: Kir2.1 (mouse) channel inhibition; P35561; HEK293-Kir2.1, FluxOR thallium flux fluorescence; stronger effect = lower value; B-score at 10 µM; hit rate 0.85% among 310,000;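 active = fluorescence ratio B-score at or below minus 3 SD of library scores, with starting-brightness B-score within 2 SD, cut at about -4.2 in these data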;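 note: channel flux triggered by added potassium and thallium sulfate stimulus; B-score of peak minus minimum fluorescence over baseline after thallium stimulus; more negative B-score means stronger Kir2.1 block with less thallium influx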
# KCNK9 block conf: confirmation of human KCNK9 potassium channel inhibitors. shares compounds with KCNK9 block. inhibition, % at 10 µM. HEK293 KCNK9 cells, FluxOR thallium flux fluorescence. hit rate 43% among 4,900;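 active = thallium signal inhibited by more than 5 SD of the compound-free buffer control wells, on both duplicate plates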;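 note: 0% = assay buffer control wells without compound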
# Kir21 sel: selectivity of KCNK9 modulators against mouse Kir2.1. shares compounds with KCNK9 block. AID 492993. inhibition, % at 10 µM. Kir2.1 cells, FluxOR thallium flux fluorescence. hit rate 4% among 4,900;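 active = thallium signal drop more than 5 SD beyond the mean of the no-compound control wells, seen in both duplicate plates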;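 note: signal is fluorescence rise after thallium addition divided by baseline fluorescence; plate controls were assay buffer only for no effect and full block by chlorpromazine control for full effect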
# HEK293 Tl ctr: second check of KCNK9 modulator effects in non-induced HEK293 cells. AID 492997. FluxOR thallium flux. shares compounds with KCNK9 block. inhibition, % at 10 µM. hit rate 40% among 4,900;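 active = thallium signal drop beyond 5 SD of the untreated control mean, on both duplicate plates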;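 note: plate controls were buffer only IC0 wells for no effect and SID17386958 at its maximal inhibitory level for full effect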
# KCNK3 confirm: human KCNK3 channel inhibition, confirmation assay; shares compounds with KCNK3 inh; CHO-KCNK3 thallium flux, FluxOR fluorescence; 0% buffer, 100% carvedilol maximal block; ratio percent of control, % at 10 µM; hit rate 99% among 2,400; AID 651638;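 active = ratio percent of control, averaged over triplicates, above buffer control mean plus 5 SD, cut at about 64% in these data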;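 note: ratio is the fluorescence rise from min to max over baseline after thallium stimulus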
# KCNK3 noninduced: KCNK3 inhibitor counter-screen hit in non-induced cells; shares compounds with KCNK3 inh; non-induced KCNK3 parental cells, FluxOR thallium flux; stronger effect = lower value; thallium flux ratio (lower = more inhibition) at 10 µM; hit rate 40% among 2,400;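 active = thallium flux ratio, averaged over three wells, more than 5 SD below the buffer control mean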;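 note: host cells are CHO cells without KCNK3 induction; ratio is peak minus trough fluorescence over baseline then normalized to buffer controls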
# An asterisk follows results filed as active; i = inactive; · = no result given. An excerpt weighted towards active compounds, which were near 3.7% of everything screened.
SMILES,KCNK9 block,KCNK3 inh,hERG rescue,KCNQ1 inh,KCNQ1 pot,Kir21 block,KCNK9 block conf,Kir21 sel,HEK293 Tl ctr,KCNK3 confirm,KCNK3 noninduced
COC(=O)c1nn(-c2ccccc2)c(-c2ccccc2)c1C(=O)c1ccccc1,-9.4*,-8.9*,-11,i,i,0.41,48%*,i,i,106*,i
Clc1cccc(CN2CCN(Cc3nc(CCc4ccccc4)no3)CC2)c1,i,i,-6,i,i,1.7,i,i,i,·,·
CCc1cc(=O)oc2cc(C)cc(OCC(=O)N3CCC(C(=O)NC(C)C)(c4ccccc4)CC3)c12,-19*,-14*,-10,i,i,0.08,65%*,i,26%*,100*,i
CCC(C)c1ccc(OCC(=O)Nc2ccc(CN3CCOCC3)cc2)cc1 (stereo not given),i,i,-13,i,i,-0.07,·,·,·,·,·
CC(=O)c1ccc(NC(=O)C(C)N(C)CC(=O)Nc2ccc(Cl)cc2)cc1 (stereo not given),i,i,-3,i,i,-0.26,·,·,·,·,·
CCOc1cc(/C=N/N=C2/NC(=O)C(CC(=O)O)S2)ccc1OCc1ccc(Cl)cc1Cl (stereo not given),i,i,-5,i,i,-2.1,i,i,i,·,·
CCCCCCCCCC[n+]1cccc2c3ccccc3ccc21,-15*,i,-19,i,i,-9.1*,73%*,i,36%*,72*,i
CC(C)(C)C(=O)/C=c1\s/c(=C\c2ccc(-c3ccc([N+](=O)[O-])cc3)o2)c(=O)n1CC(=O)NC(N)=O,i,i,-32,i,i,-3.1,·,·,·,·,·
Cc1ccc(C(=O)N2C(=S)C(c3ccc(F)cc3)=NC23CCN(C)CC3)cc1,i,i,-17,i,i,0.03,i,i,i,·,·
O=C(Cc1ccc(NC(=O)C2CCN(C(=O)C3CC3)CC2)cc1)Nc1cccc(C(=O)N2CCCCC2)c1,·,i,·,·,·,·,·,·,·,·,·
CN(C)c1ccc(S(=O)(=O)N2CCCCC2)cc1NC(=O)CCNC(=O)c1ccco1,·,i,·,·,·,·,·,·,·,·,·
Cc1cccc(NC(=O)c2ccc(Cl)c(S(=O)(=O)N3CCCCC3)c2)n1,i,i,-12,i,i,0.02,i,i,24%*,·,·
CCOC(=O)N1CCN(c2nc(-c3cccs3)nc3ccccc23)CC1,-8.9*,-10*,-6,i,i,0.42,i,i,i,104*,0.15*
O=C(Nc1ccccc1)c1sc2cc(C(F)(F)F)cnc2c1-c1cccs1,-9*,-9*,-8,i,i,0.56,40%*,i,34%*,112*,i
CC(C)N(C(=S)Nc1cccc(C(F)(F)F)c1)C(C)c1ccccn1 (stereo not given),-17*,-11*,-11,12*,i,1.4,77%*,i,44%*,133*,0.12*
COc1ccc(C)cc1NC(=O)c1nn(-c2ccccc2)cc1OC,-18*,i,-15,i,i,0.67,61%*,i,31%*,130*,0.14*
CCN(c1ccccc1)S(=O)(=O)c1cc(C(=O)OC2CCOC2=O)ccc1C (stereo not given),·,i,·,·,·,·,·,·,·,·,·
Cc1nc2c(-c3ccc(F)cc3)c(C)nn2c(C)c1CCC(=O)N1CCC(Cc2ccccc2)CC1,-9.8*,-10*,-10,i,i,0.45,i,i,42%*,115*,i
CC(C)=CCC/C(C)=C/COc1ccc2ccc(=O)oc2c1,-19*,-9.2*,-7,i,i,-1.7,68%*,i,46%*,93*,i
Cc1ccccc1NC(=O)COc1coc(CN2CCN(c3ccccc3)CC2)cc1=O,i,i,-13,i,i,-0.29,·,·,·,·,·
Cc1ccc(C(=O)Nc2ccccc2-c2ccccc2)cc1S(=O)(=O)Nc1cccc(C)c1C,-9.4*,-11*,-7,6*,i,-0.31,40%*,i,42%*,·,·
CCOc1ccccc1NC(=O)C(Sc1ccccc1)c1ccccc1 (stereo not given),-8.4*,-8.7*,-16,i,i,2.8,i,i,40%*,95*,0.15*
Cc1nc2c(o1)C(=O)c1ccccc1C2=Nc1ccccc1,·,i,·,·,·,·,·,·,·,·,·
O=C(CSc1nc2ccccc2c2c1CCCC2)N1CCOCC1,i,i,-13,i,i,-0.99,i,i,i,·,·
O=C(Nc1cccc(NC(=O)c2cccs2)c1)c1ccc(Br)o1,-16*,-10*,-12,i,i,-0.41,62%*,i,i,99*,i
SMILES,KCNK9 block,KCNK3 inh,hERG rescue,KCNQ1 inh,KCNQ1 pot,Kir21 block,KCNK9 block conf,Kir21 sel,HEK293 Tl ctr,KCNK3 confirm,KCNK3 noninduced
Cc1ccc(N2C(=O)c3ccccc3C2Nc2ccc(S(=O)(=O)N3CCCCC3)cc2)nc1 (stereo not given),-11*,-10*,-4,i,i,-2.2,i,i,30%*,121*,0.15*
COc1cc(OC)cc(C(=O)N[C@H](C(=O)OCc2cc(=O)oc3cc(C)ccc23)C(C)C)c1,i,i,-9,i,i,-0.92,·,·,·,·,·
Cc1nc2nc(NC(=O)c3ccco3)nn2c(C)c1Cl,i,i,-7,i,i,1.8,·,·,·,·,·
CC(C)CC(=O)NC(Nc1ccccc1F)C(Cl)(Cl)Cl (stereo not given),i,i,-6,i,i,-2.5,·,·,·,·,·
Cc1onc(-c2ccccc2)c1C(=O)N1CCC(CO)(Cc2ccccc2)CC1,i,i,-10,i,i,-0.06,·,·,·,·,·
COC(=O)C1=C(C)N=C2SC(C#N)=C(N)N2C1c1ccc(OC)cc1 (stereo not given),-8.9*,-10*,-6,i,i,-0.15,50%*,i,i,112*,i
CCOC(=O)CC(=O)CSc1nc2c(sc(=S)n2-c2ccc(OCC)cc2)c(=O)[nH]1,i,i,-9,i,i,-0.43,·,·,·,·,·

# Bioassay records from PubChem.
